Calls of active or inactive are those of the source. The rule behind the calls is not given here.
Legend:
Mus musculus [1] = assay: Antidyslipidemic activity in diabetic C57BL/KsJ db/db mouse model assessed as reduction in plasma cholesterol level at 25 mg/kg, po qd for 10 days; assay type: functional; parameters: scale not given: the % may be the effect or the level left
How it was run: (§1)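 db/db mice (blood glucose 200−350, TG 170−250, cholesterol 170−250, HDL-C 32−40 mg/dL) dosed orally at 25 mg/kg daily for 10 days; retro-orbital blood taken on day 11 for plasma TG, cholesterol and HDL-C (and HDL-C/CHOL ratio); mean % change versus vehicle control, 5 mice per group; Student t test.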

[2] = Volume of distribution in Sprague-Dawley rat at 10 mg/kg, iv by LC-MS/MS method; assay type: ADME, organism-based; parameters: dose 10 mg/kg, route intravenous; settings: in vivo
How it was run: (§2)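 Male Sprague−Dawley rats, 225 ± 25 g. Single tail-vein dose of 10 mg/kg in DMF/PG/water (5:4:1), 0.2 μ filtered. Blood drawn from 0.08 to 48 h. Plasma spun at 2000g for 10 min at 4 °C and kept at −60 °C. LC-MS/MS with linear range 0.78−400 ng/mL; noncompartmental parameters.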

Syrian golden hamster [3] = assay: Antidyslipidemic activity in high fructose and high-fat diet fed dyslipidemic Syrian golden hamster model assessed as reduction in cholesterol level at 100 mg/kg/day for 7 days; assay type: functional, Mesocricetus auratus; parameters: scale not given: the % may be the effect or the level left
[4] = Tmax in Sprague-Dawley rat at 40 mg/kg, po by LC-MS/MS method; assay type: ADME, organism-based; parameters: dose 40 mg/kg, route oral; settings: in vivo
How it was run: (§3)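 Male Sprague−Dawley rats fasted 10−12 h, then given a single 40 mg/kg oral gavage as an aqueous 0.5% methyl cellulose suspension. Blood drawn from 0.25 to 120 h. Plasma spun at 2000g for 10 min at 4 °C and stored at −60 °C. LC-MS/MS, linear range 0.78−400 ng/mL.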

Syrian golden hamster [5] = assay: Antidyslipidemic activity in high fructose and high-fat diet fed dyslipidemic Syrian golden hamster model assessed as increase in HDL-cholesterol level at 100 mg/kg/day for 7 days; assay type: functional, Mesocricetus auratus
Mus musculus [6] = assay: Antidyslipidemic activity in diabetic C57BL/KsJ db/db mouse model assessed as reduction in plasma triglyceride level at 25 mg/kg, po qd for 10 days; assay type: functional; parameters: scale not given: the % may be the effect or the level left; how it was run: as §1
[7] = Cmax in Sprague-Dawley rat at 40 mg/kg, po by LC-MS/MS method; assay type: ADME, organism-based; parameters: dose 40 mg/kg, route oral; settings: in vivo; how it was run: as §3
[8] = Mean residence time in Sprague-Dawley rat at 40 mg/kg, po by LC-MS/MS method; assay type: ADME, organism-based; parameters: dose 40 mg/kg, route oral; settings: in vivo; how it was run: as §3
[9] = Elimination half life in Sprague-Dawley rat at 40 mg/kg, po by LC-MS/MS method; assay type: ADME, organism-based; parameters: dose 40 mg/kg, route oral; settings: in vivo, read-out: beta t1/2 (converted); how it was run: as §3
Mus musculus [10] = assay: Antidyslipidemic activity in diabetic C57BL/KsJ db/db mouse model assessed as increase in plasma HDL-C/cholesterol ratio at 25 mg/kg, po qd for 10 days; assay type: functional; how it was run: as §1
Syrian golden hamster [11] = assay: Antidyslipidemic activity in high fructose and high-fat diet fed dyslipidemic Syrian golden hamster model assessed as increase in HDL-cholesterol level at 25 mg/kg/day for 7 days; assay type: functional, Mesocricetus auratus
Mus musculus [12] = assay: Antidyslipidemic activity in diabetic C57BL/KsJ db/db mouse model assessed as increase in plasma HDL-cholesterol level at 25 mg/kg, po qd for 10 days; assay type: functional; how it was run: as §1
Rattus norvegicus [13] = assay: Volume of distribution in Sprague-Dawley rat at 40 mg/kg, po by LC-MS/MS method; assay type: ADME, organism-based; parameters: dose 40 mg/kg, route oral; settings: in vivo; how it was run: as §3
Mus musculus [14] = assay: Antihyperglycemic activity in diabetic C57BL/KsJ db/db mouse model assessed as improvement in glucose tolerance in hyperglycemia at 25 mg/kg, po qd for 10 days; assay type: functional
How it was run: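 Male/female C57BL/KsJ db/db mice, 12−18 weeks, 40−50 g, selected for glucose 200−350 mg/dL. Oral dosing daily for 10 days. OGTT on day 10 after an overnight fast: compound at −30 min, then 3 g/kg oral glucose at 0 min. Glucose read at 30, 60, 90 and 120 min. AUC taken versus vehicle, 5 mice per group.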

Syrian golden hamster [15] = assay: Antidyslipidemic activity in high fructose and high-fat diet fed dyslipidemic Syrian golden hamster model assessed as reduction in body weight at 25 mg/kg/day for 7 days; assay type: functional, Mesocricetus auratus; parameters: scale not given: the % may be the effect or the level left
How it was run: (§4)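 Syrian golden hamsters fed high-fructose high-fat diet; oral dosing in 1% gum acacia at 10, 30, 100 mg/kg (or 25 mg/kg) for 7 days, sham control given vehicle; plasma TG, cholesterol, LDL-C, HDL-C, glycerol and NEFA (kits), lipoprotein lipase activity and body weight; % change versus HFD control, six hamsters per group.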

Syrian golden hamster [16] = assay: Antidyslipidemic activity in high fructose and high-fat diet fed dyslipidemic Syrian golden hamster model assessed as reduction in body weight at 100 mg/kg/day for 7 days; assay type: functional, organism-based; settings: Mesocricetus auratus; how it was run: as §4
Rattus norvegicus [17] = assay: Antihyperlipidemic activity in Triton-induced dyslipidemic Wistar rat model assessed as reduction in triglyceride level at 100 mg/kg, po; assay type: functional; parameters: scale not given: the % may be the effect or the level left
How it was run: (§5)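 Male Wistar rats, 8−10 weeks, about 160 g, fed normal pellet diet. Triton X-100 given at 400 mg/kg ip; compound given orally in 1% gum acacia. Retro-orbital blood taken 18 h after Triton and serum separated at 1500g for 10 min. TG and cholesterol measured by kit. Mean % change versus dyslipidemic control, 5 animals.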

Rattus norvegicus [18] = assay: Antihyperlipidemic activity in Triton-induced dyslipidemic Wistar rat model assessed as reduction in cholesterol level at 100 mg/kg, po; assay type: functional; parameters: scale not given: the % may be the effect or the level left; how it was run: as §5
Syrian golden hamster [19] = assay: Antidyslipidemic activity in high fructose and high-fat diet fed dyslipidemic Syrian golden hamster model assessed as reduction in cholesterol level at 25 mg/kg/day for 7 days; assay type: functional, Mesocricetus auratus; parameters: scale not given: the % may be the effect or the level left
Rattus norvegicus [20] = assay: AUC in Sprague-Dawley rat at 40 mg/kg, po by LC-MS/MS method; settings: in vivo
Syrian golden hamster [21] = assay: Antidyslipidemic activity in high fructose and high-fat diet fed dyslipidemic Syrian golden hamster model assessed as reduction in triglyceride level at 25 mg/kg/day for 7 days; assay type: functional, Mesocricetus auratus; parameters: scale not given: the % may be the effect or the level left
How it was run: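 HFD-fed Syrian golden hamsters, six per group, fed a high-fructose diet. Oral dosing in 1% gum acacia for 7 days. Sham group received vehicle. Plasma TG was measured and body weight tracked. Results given as % change versus HFD control.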

[22] = Mean residence time in Sprague-Dawley rat at 10 mg/kg, iv by LC-MS/MS method; assay type: ADME, organism-based; parameters: dose 10 mg/kg, route intravenous; settings: in vivo; how it was run: as §2
Mus musculus [23] = assay: Reduction in body weight in diabetic C57BL/KsJ db/db mouse model in hyperglycemia at 25 mg/kg, po qd for 10 days relative to untreated control; assay type: functional
How it was run: (§6)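 db/db mice (C57BL/KsJ, 12−18 weeks, 40−50 g, glucose 200−350 mg/dL), housed at 23 ± 2.0 °C on a 12 h light cycle. Oral dosing daily for 10 days. Blood glucose checked each morning through day 9. Body weight recorded daily from day 1 to day 10. Mean % change versus vehicle, 5 mice per group; Student t test.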

Syrian golden hamster [24] = assay: Antidyslipidemic activity in high fructose and high-fat diet fed dyslipidemic Syrian golden hamster model assessed as reduction in LDL-cholesterol level at 100 mg/kg/day for 7 days; assay type: functional, Mesocricetus auratus; parameters: scale not given: the % may be the effect or the level left; how it was run: as §4
Rattus norvegicus [25] = assay: Antihyperlipidemic activity in Triton-induced dyslipidemic Wistar rat model assessed as reduction in phospholipid level at 100 mg/kg, po; assay type: functional; parameters: scale not given: the % may be the effect or the level left; how it was run: as §5
[26] = Plasma clearance in Sprague-Dawley rat at 10 mg/kg, iv by LC-MS/MS method; assay type: ADME, organism-based; parameters: dose 10 mg/kg, route intravenous; how it was run: as §2
[27] = Plasma clearance in Sprague-Dawley rat at 40 mg/kg, po by LC-MS/MS method; assay type: ADME, organism-based; parameters: dose 40 mg/kg, route oral; how it was run: as §3
Syrian golden hamster [28] = assay: Antidyslipidemic activity in high fructose and high-fat diet fed dyslipidemic Syrian golden hamster model assessed as reduction in LDL-cholesterol level at 25 mg/kg/day for 7 days; assay type: functional, Mesocricetus auratus; parameters: scale not given: the % may be the effect or the level left; how it was run: as §4
Rattus norvegicus [29] = assay: AUC in Sprague-Dawley rat at 10 mg/kg, iv by LC-MS/MS method; settings: in vivo
[30] = Oral bioavailability in Sprague-Dawley rat at 40 mg/kg by LC-MS/MS method; assay type: ADME, organism-based; settings: in vivo; how it was run: as §3
Syrian golden hamster [31] = assay: Antidyslipidemic activity in high fructose and high-fat diet fed dyslipidemic Syrian golden hamster model assessed as reduction in triglyceride level at 100 mg/kg/day for 7 days; assay type: functional, Mesocricetus auratus; parameters: scale not given: the % may be the effect or the level left; how it was run: as §4
[32] = Elimination half life in Sprague-Dawley rat at 10 mg/kg, iv by LC-MS/MS method; assay type: ADME, organism-based; parameters: dose 10 mg/kg, route intravenous; settings: in vivo, read-out: beta t1/2 (converted); how it was run: as §2
[33] = Cmax in Sprague-Dawley rat at 10 mg/kg, iv by LC-MS/MS method; assay type: ADME, organism-based; parameters: dose 10 mg/kg, route intravenous; settings: in vivo; how it was run: as §2
Mus musculus [34] = assay: Antihyperglycemic activity in diabetic C57BL/KsJ db/db mouse model assessed as reduction in plasma insulin level in hyperglycemia at 25 mg/kg, po qd for 10 days; assay type: functional; parameters: scale not given: the % may be the effect or the level left
How it was run: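 db/db mice dosed orally every day for 10 days. On day 11, retro-orbital blood was drawn and plasma insulin measured. Mean % change versus vehicle-treated control, 5 mice per group; Student t test.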

Mus musculus [35] = assay: Antihyperglycemic activity in diabetic C57BL/KsJ db/db mouse model assessed as reduction in hyperglycemia at 25 mg/kg, po qd for 10 days; assay type: functional; parameters: scale not given: the % may be the effect or the level left; how it was run: as §6

## CC(C)(C)NCC(O)COc1ccc2c(=O)cc(-c3cc(OCc4ccccc4)cc(OCc4ccccc4)c3)oc2c1 (racemic)
Mus musculus [1]
  Activity: 22.3%
[2]
  Vd: 69.4 L/kg
Syrian golden hamster [3]
  Activity: 22.9%
[4]
  Tmax: 8 h
Syrian golden hamster [5]
  Activity: 20%
Mus musculus [6]
  Activity: 20.1%
[7]
  Cmax: 60.9 ng/mL
[8]
  MRT: 43.2 h
[9]
  half-life: 19.6 h
Mus musculus [10]
  Percent increase in HDL-C/cholesterol ratio vs vehicle: 55.7
Syrian golden hamster [11]
  Activity: 13.3%
Mus musculus [12]
  Activity: 20.9%
Rattus norvegicus [13]
  Vd: 96.73 L/kg
Mus musculus [14]
  Activity: 25.9%
Syrian golden hamster [15]
  Activity: 8.89%
Syrian golden hamster [16]
  Activity: Active
Rattus norvegicus [17]
  Activity: 9%
Rattus norvegicus [18]
  Activity: 21%
Syrian golden hamster [19]
  Activity: 15.3%
Rattus norvegicus [20]
  AUC: 3469.28 ng·h/mL
Syrian golden hamster [21]
  Activity: 22.2%
[22]
  MRT: 22.8 h
Mus musculus [23]
  Activity: inactive
Syrian golden hamster [24]
  Activity: 61.9%
Rattus norvegicus [25]
  Activity: 18%
[26]
  clearance: 60.8 mL/min/kg
[27]
  CL/F: 57 mL/min/kg
Syrian golden hamster [28]
  Activity: 23.3%
Rattus norvegicus [29]
  AUC: 2717.5 ng·h/mL
[30]
  bioavailability: 29.5%
Syrian golden hamster [31]
  Activity: 61.5%
[32]
  half-life: 16.3 h
[33]
  Cmax: 998 ng/mL
Mus musculus [34]
  Activity: 30.6%
Mus musculus [35]
  Activity: 38.3%
